Assay results taken from PubChem BioAssay.
Active and inactive are the calls of the source.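 The calls were made as follows, unless noted: active = GFP response above 150% of the DMSO level; inconclusive = fewer than 70 events counted for a yeast strain; inactive = the rest.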

How the values were obtained:
[1] = RPL19A-GFP modulators, yeast TOR pathway, confirmation, cell-based, S. cerevisiae, flow cytometry, cherry picks, mother/daughter gates (AID 2270;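 active = GFP response below 50% of the DMSO control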); settings: S. cerevisiae RPL19A-GFP strain, 3 h, at 10 µM, stronger effect = lower value, 100 = same GFP as DMSO wells
[2] = LAP4-GFP expression modulators in yeast, confirmation, cell-based, cherry picks, flow cytometry, mother/daughter gates (AID 2271;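 active = GFP response above 150% of the DMSO control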;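 also: ratio of sample to DMSO plate mean so 100% equals DMSO level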); settings: S. cerevisiae LAP4-GFP strain, 3 h, at 10 µM, stronger effect = higher value, 100 means same as DMSO control
Procedure, shortened: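 material = Alexa 633-stained baker's yeast GFP-fusion strain | amount = 0.2 OD600 cells | schedule = 30 °C, 3 h compound incubation, rotating | signal = GFP by flow cytometry | measure = per-gate (all, mother, daughter) GFP response vs DMSO | controls = positive rapamycin (400 ng/mL), negative DMSO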

[3] = modulators of MEP2-GFP levels in yeast, confirmation, S. cerevisiae, flow cytometry GFP, cherry picks (AID 2272;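 active = GFP response above 150% of the DMSO control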;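 also: ratio of well signal to plate DMSO mean so 100% equals DMSO level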); settings: S. cerevisiae MEP2-GFP strain, 3 h, at 10 µM, stronger effect = higher value
[4] = AGP1-GFP expression modulators, hit retest, confirmation, cell-based, flow cytometry, S. cerevisiae, cherry picks (AID 2273);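 also: median GFP channel fluorescence over the whole cell population gate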; settings: S. cerevisiae AGP1-GFP strain, 3 h, at 10 µM
[5] = modulators of CIT2-GFP expression in yeast, confirmation, S. cerevisiae, GFP fusion, cherry picks, mother/daughter gates (AID 2274); settings: S. cerevisiae CIT2-GFP strain, flow cytometry, 3 h, at 10 µM, stronger effect = higher value
[6] = measured here: daughter cell gate
[7] = measured here: mother cell gate
[8] = measured here: daughter cell gate response
[9] = measured here: mother cell gate response

SMILES | GFP response vs DMSO [1] | GFP response vs DMSO [1, 6] | GFP response vs DMSO [1, 7] | GFP response relative to DMSO [2] | GFP response relative to DMSO [2, 8] | GFP response relative to DMSO [2, 9] | GFP response vs DMSO [3] | GFP response, % of DMSO [4] | GFP response, % of DMSO [5] | GFP response, % of DMSO [5, 6] | GFP response, % of DMSO [5, 7]
Cc1ccc(/C=C2/SC(=S)N(C3CCCCC3)C2=O)o1 | 100% (inactive) | 100% | 98.6% | 157% (active) | 145% | 161% | 126% (inactive) | 106% (inactive) | 98.8% (inactive) | 101% | 89.5%
CC1(C)CC(=O)C2=C(C1)OC1=C(C(=O)CC(C)(C)C1)C2c1ccc(O)cc1O | 104% (inactive) | 105% | 99.8% | 143% (inactive) | 139% | 143% | 97.8% (inactive) | 96.3% (inactive) | 95.2% (inactive) | 103% | 89.1%
O=C(O)CCC(=O)Nc1ccc(S(=O)(=O)c2ccc(NC(=O)CCC(=O)O)cc2)cc1 | 98.5% (inactive) | 100% | 97.7% | 102% (inactive) | 97.5% | 102% | 106% (inactive) | 100% (inactive) | 98.6% (inactive) | 99.3% | 99.3%
Cc1ccc(/C=C/C(=O)c2ccc([N+](=O)[O-])o2)cc1 | 101% (inactive) | 107% | 91.8% | 89.4% (inactive) | 89.8% | 85.2% | 114% (inactive) | 107% (inactive) | 106% (inactive) | 114% | 89.3%
Cc1cccc(NC(=O)c2ccccc2O)c1C | 97.3% (inactive) | 94.7% | 96.9% | 112% (inactive) | 104% | 116% | 99.3% (inactive) | 98.4% (inactive) | 95.8% (inactive) | 95.8% | 94.9%
COc1cc(NC(=O)c2ccc(C)cc2C)ccc1NC(=O)c1cc2ccccc2o1 | 97.1% (inactive) | 95.9% | 94.4% | 97.7% (inactive) | 97.5% | 95.4% | 106% (inactive) | 105% (inactive) | 97.2% (inactive) | 101% | 97.1%
COc1cccc2c1Oc1ncccc1N(C(=O)CCC(=O)NCc1ccccc1)C2 | 99.2% (inactive) | 98.1% | 101% | 97% (inactive) | 95.9% | 97.3% | 103% (inactive) | 102% (inactive) | 98.8% (inactive) | 99.2% | 98.1%
O=C1ON=C(c2ccccc2)/C1=C/c1ccco1 | 95.8% (inactive) | 86.4% | 85.2% | 169% (active) | 137% | 161% | 141% (inactive) | 89.2% (inactive) | 83.5% (inactive) | 92.7% | 70%
Cc1cccc(Nc2nc(-c3ccccn3)cs2)n1 | 77.9% (inactive) | 104% | 66.6% | 137% (inactive) | 138% | 120% | 110% (inactive) | 89.8% (inactive) | 100% (inactive) | 121% | 83.7%
CC1=C(C)/C(=N\OS(=O)(=O)c2ccccc2)C=CC1=O | 99.1% (inactive) | 98.8% | 91.2% | 250% (active) | 196% | 236% | 112% (inactive) | 93.4% (inactive) | 105% (inactive) | 111% | 95.6%
CCCCc1[nH]nc2c1C1(C(=O)N(CC)c3ccccc31)C(C#N)=C(N)O2 (configuration not stated) | 105% (inactive) | 101% | 103% | 98.2% (inactive) | 97.5% | 98.4% | 101% (inactive) | 106% (inactive) | 102% (inactive) | 97.4% | 95.6%
Cc1cccc(C(=O)Nc2ccc(O)cc2)c1 | 97.6% (inactive) | 97% | 97.3% | 100% (inactive) | 99% | 101% | 108% (inactive) | 104% (inactive) | 103% (inactive) | 101% | 104%
O=C(NC(=S)NNC(=O)c1cnccn1)c1ccc(Cl)cc1 | 103% (inactive) | 95% | 98.2% | 279% (active) | 241% | 260% | 114% (inactive) | 95.7% (inactive) | 106% (inactive) | 105% | 98.2%
COc1ccc(N=Cc2cc(Cc3ccccc3Cl)cc([N+](=O)[O-])c2O)cc1OC | 93.4% (inactive) | 93% | 86.5% | 142% (inactive) | 114% | 147% | 120% (inactive) | 96.7% (inactive) | 96.5% (inactive) | 86.7% | 96.6%
O=C1c2cccc3cccc(c23)C(=O)N1c1ccncc1 | 96.4% (inactive) | 97% | 98.8% | 84.9% (inactive) | 85% | 84.7% | 97.5% (inactive) | 103% (inactive) | 105% (inactive) | 106% | 106%
COc1cccc(N=Cc2nc(-c3ccccc3)oc2OC(C)=O)c1 | 97.4% (inactive) | 96.1% | 98.7% | 108% (inactive) | 101% | 113% | 87.8% (inactive) | 87.5% (inactive) | 95.5% (inactive) | 95.4% | 95%
O=C(c1ccccn1)c1conc1C(=O)c1ccc(Br)cc1 | 98.2% (inactive) | 93.9% | 102% | 204% (active) | 159% | 213% | 153% (inactive) | 105% (inactive) | 139% (inactive) | 126% | 147%
Cc1cc(S(=O)(=O)c2ccc([N+](=O)[O-])cn2)ccc1Br | 87.9% (inactive) | 89.9% | 82.2% | 143% (inactive) | 118% | 156% | 114% (inactive) | 113% (inactive) | 120% (inactive) | 138% | 103%
COc1ccc(CNC(=O)c2c(O)c3ccccc3n(C)c2=O)cc1OC | 96.9% (inactive) | 97.8% | 96.7% | 90.6% (inactive) | 92.9% | 91.3% | 110% (inactive) | 99.1% (inactive) | 103% (inactive) | 105% | 103%
O=c1[nH]n(Cc2ccccc2)c2ccccc12 | 97.6% (inactive) | 97.8% | 97.8% | 103% (inactive) | 102% | 103% | 102% (inactive) | 98.7% (inactive) | 96.4% (inactive) | 96.4% | 94.5%
Cc1occc1-c1nnc(-c2cc([N+](=O)[O-])cc([N+](=O)[O-])c2)o1 | 88.1% (inactive) | 82.8% | 85.9% | 142% (inactive) | 126% | 149% | 123% (inactive) | 135% (inactive) | 87.2% (inactive) | 85.7% | 81.8%
OC1(c2ccc(F)cc2)CSC(=Nc2cccnc2)N1Cc1ccco1 (configuration not stated) | 98% (inactive) | 99.6% | 98.7% | 102% (inactive) | 99.7% | 104% | 110% (inactive) | 104% (inactive) | 108% (inactive) | 106% | 108%
